Screening data deposited in PubChem by Broad Institute.
Rows were chosen to be rich in hits. Some 0.27% of all compounds tested hit in one or more screens of this group.
ERAP1 HTS inh: human ERAP1 aminopeptidase inhibitors, primary screen, biochemical, single point, plate reader | Endoplasmic reticulum aminopeptidase 1 (Homo sapiens), Q9NZ08 | recombinant ERAP1, Leu-AMC fluorescence, 60 min | inhibition, % at 10.7 µM | hit rate 0.15% among 340,000 | AID 652197, 2013;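 active = mean replicate inhibition of at least 30%, or all replicates individually reaching that 30% level; inactive = mean below 30% and not every replicate reaching it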;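 also: 0% = neutral control wells and 100% = L-leucinethiol positive control wells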
Target sequence (Q9NZ08 whole entry, looked up): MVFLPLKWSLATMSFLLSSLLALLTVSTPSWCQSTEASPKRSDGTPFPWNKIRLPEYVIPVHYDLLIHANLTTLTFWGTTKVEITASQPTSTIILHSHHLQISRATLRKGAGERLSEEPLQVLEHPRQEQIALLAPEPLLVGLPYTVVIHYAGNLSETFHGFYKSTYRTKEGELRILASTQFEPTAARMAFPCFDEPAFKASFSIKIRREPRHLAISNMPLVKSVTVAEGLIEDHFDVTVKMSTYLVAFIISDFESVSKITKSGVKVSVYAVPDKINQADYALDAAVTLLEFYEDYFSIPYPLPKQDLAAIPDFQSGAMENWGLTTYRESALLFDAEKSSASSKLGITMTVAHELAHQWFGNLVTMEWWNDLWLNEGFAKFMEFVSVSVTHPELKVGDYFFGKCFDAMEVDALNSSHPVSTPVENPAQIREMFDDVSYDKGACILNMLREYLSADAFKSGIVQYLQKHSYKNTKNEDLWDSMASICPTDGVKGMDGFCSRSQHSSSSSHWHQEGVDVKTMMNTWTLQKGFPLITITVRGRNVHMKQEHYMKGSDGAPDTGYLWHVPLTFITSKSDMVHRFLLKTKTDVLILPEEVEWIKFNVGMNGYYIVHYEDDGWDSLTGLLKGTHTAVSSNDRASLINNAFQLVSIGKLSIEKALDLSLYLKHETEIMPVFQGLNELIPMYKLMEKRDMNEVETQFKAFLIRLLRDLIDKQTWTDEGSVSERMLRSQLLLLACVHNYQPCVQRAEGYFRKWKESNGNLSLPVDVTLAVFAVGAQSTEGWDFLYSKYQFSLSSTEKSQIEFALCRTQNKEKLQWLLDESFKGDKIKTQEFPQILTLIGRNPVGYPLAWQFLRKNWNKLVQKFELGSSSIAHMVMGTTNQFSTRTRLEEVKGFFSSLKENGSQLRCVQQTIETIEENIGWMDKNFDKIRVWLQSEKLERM
Xi reactivation: activators of inactive X chromosome reactivation, primary screen, imaging, XiGFP fibroblasts, GFP high-content imaging, set 2; hit rate 0.055% among 360,000; XiGFP mouse fibroblasts, % GFP-positive cells imaging, 3 d; cells co-treated with 5-aza-dC sensitizer; scaled so ellipticine positive control = 100%; activation, % at 7.58 µM; AID 743238, 2013;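 active = mean normalized replicate activation at least 10% and every replicate at or above 10%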;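 also: 0% = median of on-plate neutral control wells and 100% = ellipticine 6 µM median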
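Assay system: SV40-immortalized XiGFP fibroblast cells, line 68-5-11; buffer or medium: DMEM plus 5-aza-dC sensitizer; compound: one concentration, pinned; timing: compounds 3 days, fix/stain 15 min at room temperature; benchmarks: positive control ellipticine, 6 µM final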
PvdQ inh: P. aeruginosa PvdQ acylase inhibitors, primary screen, biochemical, fluorescence, plate reader and imaging, single point. purified PvdQ acylase. inhibition, % at 10 µM. hit rate 0.063% among 340,000. AID 488965, 2010; in the data active = inhibition above about 30%, passing the limit was not always enough;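 also: 0% = vehicle neutral wells and 100% = reference inhibitor wells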
CaV13 FRET inh: Primary screen for inhibitors of IQ motif and Ca2+-dependent inactivation inhibitor domain binding in CACNA1D, Förster resonance energy transfer in living cells, …; HEK cells, CFP/YFP FRET ICDI-IQ, plate reader, 10 min; percent FRET-ratio fall versus neutral wells; inhibition, % at 12.3 µM; hit rate 0.098% among 340,000;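 active = mean replicate inhibition of at least 30% and at least 1% of replicates passing that level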;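 also: 0% = median of the neutral control wells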
* marks the source's active call; other numbers are inactive results.

How did Cc1nc(NC(=O)CCl)sc1C(=O)N(C)C do in these assays?
ERAP1 HTS inh: 2.6; Xi reactivation: -0.1; PvdQ inh: -7.0; CaV13 FRET inh: 4.2

How did Cc1ccc2nc3c(cc(C(N)=S)c(=N)n3CCCOC(C)C)c(=O)n2c1 do in these assays?
ERAP1 HTS inh: 33.3*; PvdQ inh: -10.8; CaV13 FRET inh: 34.0*

Results for COc1ccccc1CCN=C(N)NS(=O)(=O)c1ccc(F)cc1 ?
ERAP1 HTS inh: 0.3; Xi reactivation: 0.0; PvdQ inh: 1.0; CaV13 FRET inh: -6.0

How did CC1CCN(Cc2cc(=O)oc3cc(O)c(Cl)cc23)CC1 do in these assays?
ERAP1 HTS inh: 59.6*; Xi reactivation: 0.1; PvdQ inh: -1.2; CaV13 FRET inh: 5.2

How did CC(=O)Nc1ccc2c(c1)CC(=O)N(C)C[C@H](C)[C@@H](CN(C)C(=O)NC(C)C)O2 do in these assays?
Xi reactivation: 0.2

How did CCOC(=O)C1=c2/c(=C/c3ccncc3)c(N)c(C(=O)OC)n2C(=O)C(c2ccncc2)S1 (stereo not given) do in these assays?
ERAP1 HTS inh: -3.9; Xi reactivation: 115.8*; PvdQ inh: 6.0; CaV13 FRET inh: -2.2

Results for Cc1cc(NC(=O)c2ccc([N+](=O)[O-])cc2Cl)no1 ?
ERAP1 HTS inh: 0.4; Xi reactivation: 0.1; PvdQ inh: 40.3*; CaV13 FRET inh: -4.1

Results for O=C(Nc1ccccc1)[C@H]1[C@H](CO)[C@H]2Cn3c(cccc3=O)[C@H]2N1CC1CCOCC1 ?
Xi reactivation: 0.6

Results for CCOC(=O)c1nnn(CC(=O)Nc2ccccc2)c1C(=O)OCC ?
ERAP1 HTS inh: 42.6*; Xi reactivation: -0.1; PvdQ inh: -7.6; CaV13 FRET inh: 0.1

How did CC[n+]1c(C)n(C)c2cc(S(=O)(=O)N(C)C)ccc21 do in these assays?
ERAP1 HTS inh: 50.8*; Xi reactivation: 0.0; PvdQ inh: 4.4; CaV13 FRET inh: -5.0

Results for O=c1c2ccccc2ncn1-c1ccc(Cl)cc1Cl ?
ERAP1 HTS inh: 1.6; Xi reactivation: 0.1; CaV13 FRET inh: -19.1

Results for CC(C)NC(=O)N(C)C[C@@H]1Oc2ccccc2CC(=O)N(C)C[C@H]1C ?
Xi reactivation: 0.2

How did C/C(=N\NC(=O)CC#N)c1cc2ccc(O)cc2oc1=O do in these assays?
ERAP1 HTS inh: 80.5*; Xi reactivation: 0.0; PvdQ inh: -11.9; CaV13 FRET inh: active

What do the screens show for `COC(=O)C[C@H]1CC[C@H]2[C@@H](COc3ccc(NC(=O)CN(C)C)cc3C(=O)N2C)O1`?
Xi reactivation: 0.1

How did COc1ccc(NC(=O)N2CCCC2C(=O)NCc2ccc(F)cc2)cc1 (stereo not given) do in these assays?
PvdQ inh: -10.6

How did COCC(=O)Nc1ccc2c(c1)C(=O)N(C)C[C@@H](OC)[C@@H](C)CN(Cc1cc(F)ccc1F)[C@@H](C)CO2 do in these assays?
ERAP1 HTS inh: 2.7; Xi reactivation: -0.1

What do the screens show for `C[C@@H]1CN([C@@H](C)CO)S(=O)(=O)c2ccc(C#CC3CC3)cc2O[C@@H]1CN(C)Cc1cncnc1`?
Xi reactivation: 0.0

Results for CC(=O)c1cccc(-c2ccnc3c2CC(C(=O)NCc2ccc(F)c(F)c2)O3)c1 (stereo not given) ?
ERAP1 HTS inh: 0.2; Xi reactivation: 0.0; CaV13 FRET inh: 43.7*

How did O=C1COc2ccc(C(=O)COC(=O)COc3ccccc3[N+](=O)[O-])cc2N1 do in these assays?
ERAP1 HTS inh: -1.0; Xi reactivation: -0.2; PvdQ inh: -20.5; CaV13 FRET inh: -1.5

What do the screens show for `COCC(=O)N1[C@@H]2c3ccc(/C=C/c4ccccc4)c(=O)n3C[C@H]1[C@H](CO)[C@H]2C(=O)N1CCOCC1`?
ERAP1 HTS inh: 108.0*; Xi reactivation: 0.2

How did O=C(COC(=O)/C=C/c1cccc(Br)c1)NC1CCCCCC1 do in these assays?
ERAP1 HTS inh: 3.4; Xi reactivation: -0.1; PvdQ inh: 42.1*; CaV13 FRET inh: -14.6

What do the screens show for `CCCNC(=O)N1CC2(C1)CN(C(C)=O)[C@@H](CO)c1[nH]c3cc(OC)ccc3c12`?
Xi reactivation: 0.1

How did CCn1c(C)[n+](CC)c2ccc(S(=O)(=O)NC)cc21 do in these assays?
ERAP1 HTS inh: 59.3*; Xi reactivation: 0.0; PvdQ inh: 15.2; CaV13 FRET inh: 2.8

How did N#C[C@H]1[C@H](c2ccc(C#CC3CCCCC3)cc2)[C@H](CO)N1C(=O)Cc1ccccn1 do in these assays?
ERAP1 HTS inh: -1.4; Xi reactivation: 0.2

How did O=C(/C=C/c1ccc(Br)cc1)c1ccco1 do in these assays?
ERAP1 HTS inh: 11.1; Xi reactivation: 0.0; PvdQ inh: 56.0*; CaV13 FRET inh: -4.6

How did COc1cc(/C=C/C(=O)c2ccc([N+](=O)[O-])o2)ccc1O do in these assays?
ERAP1 HTS inh: -1.8; Xi reactivation: 20.5*; PvdQ inh: 13.8; CaV13 FRET inh: -3.3

How did CC(=O)N(C)C[C@H]1Oc2c(N)cccc2C(=O)N(C)C[C@@H]1C do in these assays?
Xi reactivation: -0.1

Results for Brc1ccc(-c2nnc(-c3ccco3)o2)cc1 ?
PvdQ inh: 90.1*

How did COc1ccc(/C=C/C(=O)c2ccc([N+](=O)[O-])o2)cc1OC do in these assays?
ERAP1 HTS inh: 1.4; Xi reactivation: 14.3*; CaV13 FRET inh: -7.3

How did Fc1ccc(-c2nc3ccccn3c2NCc2ccc3c(c2)OCO3)cc1 do in these assays?
ERAP1 HTS inh: -8.0; Xi reactivation: 0.1; PvdQ inh: 6.5; CaV13 FRET inh: 48.9*

What do the screens show for `CCOc1ccc2nc(NCCCNS(=O)(=O)c3ccccc3)c(C#N)cc2c1`?
PvdQ inh: -17.4; CaV13 FRET inh: 0.6

Results for COc1cccc(S(=O)(=O)N(C)C[C@H]2Oc3ncc(C#CCN(C)C)cc3C(=O)N([C@H](C)CO)C[C@H]2C)c1 ?
ERAP1 HTS inh: 0.1; Xi reactivation: -1.1

How did CC1CN(Cc2cc(=O)oc3cc(O)c(Cl)cc23)CC(C)O1 (stereo not given) do in these assays?
ERAP1 HTS inh: 60.4*; Xi reactivation: 0.1; PvdQ inh: -8.5; CaV13 FRET inh: -2.5

How did NC(=O)NCC#Cc1ccc2c(c1)[C@]1(C(=O)N2)[C@H](C(N)=O)[C@H]2C(=O)O[C@H](c3ccccc3)[C@H](c3ccccc3)N2[C@@H]1c1ccccc1OCCO do in these assays?
ERAP1 HTS inh: 0.5

What do the screens show for `CCCNC(=O)C[C@H]1C[C@@H]2c3cc(NS(=O)(=O)c4ccccc4)ccc3O[C@@H]2[C@@H](CO)O1`?
Xi reactivation: -0.1

Results for O=C(NC1CCCC1)c1cccc2c1C(=O)c1ccc(/C=C/c3ccccc3)cc1S2(=O)=O ?
ERAP1 HTS inh: -2.4; Xi reactivation: 14.0*; PvdQ inh: 7.0; CaV13 FRET inh: -10.7

Results for C[C@H](CO)N1C[C@H](C)[C@@H](CN(C)S(=O)(=O)c2cccs2)Oc2c(NS(=O)(=O)c3cccs3)cccc2C1=O ?
Xi reactivation: 0.0
